Tests used:
Hepatitis C virus [1] = experiment: Inhibition of RNA synthesis activity of […]
Hepatitis C virus [2] = experiment: Inhibition of RNA synthesis activity of […] 1b Con1 replicase; set-up: species or system Hepatitis C virus subtype 1b
How it was run: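 Membrane-associated native replication complexes were isolated from 2209-23 replicon cells, with 20 μl reactions. One format used 2.5×10^6 cell equivalents for 60 min. The other used 3.1×10^6 cell equivalents for 90 min in 50 mM HEPES pH 7.5, 5 mM MgCl2, actinomycin D, 1 mM ATP/GTP/CTP, 0.4 μM [α-33P]UTP and a creatine phosphate regeneration system.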

O=c1ccn([C@@H]2O[C@H](COP(=O)(O)OP(=O)(O)OP(=O)(O)O)[C@@H](O)[C@H]2O)c(=O)[nH]1
Km (Hepatitis C virus [1]; Hepatitis C virus subtype 1b, Con1): 0.37 µM

C[C@@]1(F)[C@H](O)[C@@H](COP(=O)(O)OP(=O)(O)OP(=O)(O)O)O[C@H]1n1ccc(=O)[nH]c1=O [GS-461203]
IC50 (Hepatitis C virus [2]): 1190 nM
Ki (Hepatitis C virus [1]): 141 nM
IC50 (Hepatitis C virus [1]; Hepatitis C virus, Con1): 520 nM

Reference: ChEMBL document CHEMBL1156500, “Characterization of the metabolic activation of hepatitis C virus nucleoside inhibitor beta-D-2'-Deoxy-2'-fluoro-2'-C-methylcytidine (PSI-6130) and identification of a novel active 5'-triphosphate species” (J Biol Chem, 2007)
